Assay outcomes (PubChem)
Rows were chosen to be rich in hits. Some 2.8% of all compounds tested hit in one or more screens of this group.
EP2 modulator = EP2 receptor modulators, cAMP readout, primary screen, cell-based, HTRF cAMP, PGE2 stimulation. 0.83% of 260,000 active. induction, % at 25 µM. EP2-expressing cells, cAMP HTRF FRET, PGE2 co-stimulation. Prostaglandin E2 receptor EP2 subtype (Homo sapiens), P43116;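 active = compounds whose cAMP rise, as percent of the full-agonist control response, exceeds 60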;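 also: rat C6 glioma line stably carrying human EP2 under a CMV promoter; the protocol text gives 20 µM as final concentration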
Target sequence (P43116 whole entry, looked up): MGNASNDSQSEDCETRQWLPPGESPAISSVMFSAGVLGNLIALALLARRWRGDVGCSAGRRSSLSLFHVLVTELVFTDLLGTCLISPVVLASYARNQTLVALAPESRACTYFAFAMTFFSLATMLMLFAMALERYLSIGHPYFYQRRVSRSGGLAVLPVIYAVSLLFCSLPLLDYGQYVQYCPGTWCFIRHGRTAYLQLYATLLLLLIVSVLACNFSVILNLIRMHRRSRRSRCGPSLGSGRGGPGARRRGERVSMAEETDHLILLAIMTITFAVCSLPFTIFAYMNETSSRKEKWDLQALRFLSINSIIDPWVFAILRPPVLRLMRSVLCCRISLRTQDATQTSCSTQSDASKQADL
NPY Y1 blocker = NPY-Y1 receptor antagonists, primary screen, cell-based. inhibition, % at 3.6 µM. AID 1040, 2008. Neuropeptide Y receptor type 1 (Homo sapiens), P25929. HEK293-CNG Y1 cells, membrane potential fluorescence; NPY at EC95, then isoproterenol. 1% of 200,000 active;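 active = inhibition above the campaign mean inhibition of all tested compounds plus 3 SD, cut at about 20% in these data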
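Test system: HEK293 cells co-expressing NPY Y1 receptor and cyclic-nucleotide gated channel; Also added: NPY (25 nM), isoproterenol (1 µM), Ro 20-1724 (25 µM); Compound dosing: one concentration, 3.6 µM, in 0.4% DMSO; Timing: dye 3 h, compound 60 min room temperature, stimulation 45 min; Technique: Membrane-potential fluorescent dye readout.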
NPY1 pot ag = NPY-Y1 receptor potentiators or agonists, primary screen, cell-based; Neuropeptide Y receptor type 1 (Homo sapiens), P25929; NPY-Y1 expressing cells, potentiator/agonist activation; activation, % at 3.6 µM; 0.37% of 220,000 active; in the data active = activation above about 33%, passing the limit was not always enough;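 also: cells stimulated with NPY at EC10 then isoproterenol at EC100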
NPY Y2 blocker = NPY-Y2 receptor antagonists, primary screen, cell-based; AID 793, 2007; NPY-Y2 expressing cells, antagonist mode; inhibition, % at 2.7 µM; 0.99% of 140,000 active; in the data active = inhibition above about 17%
EP2 antag = human EP2 receptor antagonists, primary screen, TR-FRET cAMP, C6 glioma cells; Prostaglandin E2 receptor EP2 subtype (Homo sapiens), P43116; AID 1422, 2008; inhibition, % at 25 µM; 0.52% of 260,000 active; C6 glioma cells expressing human EP2; cells stimulated with saturating PGE2;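 active = percent inhibition above 40 after rounding to a whole number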;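 also: rat C6 glioma host cells with rolipram phosphodiesterase inhibitor present; the protocol text gives 20 µM as final concentration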
NPY2 pot ag = NPY-Y2 potentiators or agonists, primary screen, cell-based; activation, % at 3.6 µM; Neuropeptide Y receptor type 2 (Homo sapiens), P49146; 0.45% of 220,000 active; cells expressing NPY-Y2, potentiator/agonist read-out; in the data active = activation above about 27%;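 also: cells stimulated with NPY near EC25 plus isoproterenol at EC100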
EP2 confirm = cAMP induction in EP2, EP4, beta2-AR and parental cells, confirmation, counter-screen for EP2 modulator project, cell-based, five parallel assays, C6 glioma, HEK293; 47% of 1,300 active; shares compounds with EP2 modulator; calls only at 20 µM (by protocol); cAMP HTRF induction; plus low (about EC15) PGE2 agonist;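 active = cAMP induction above 50% in the main assay while under 30% in all four parallel counter assays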;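 also: rat C6 glioma cells stably expressing human EP2 receptor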
A number is an active result; ! = not confirmed by another sample.

How did Clc1cccc(-c2nnc(SCc3nc4ccccc4[nH]3)n2Cc2ccco2)c1 do in these assays?
EP2 modulator: inactive; NPY Y1 blocker: inactive; NPY1 pot ag: inactive; NPY Y2 blocker: inactive; EP2 antag: inactive; NPY2 pot ag: inactive

What do the screens show for `C=CCn1c(SCc2c(C)noc2C)nc2sc(C)c(C)c2c1=O`?
EP2 modulator: 61.9; NPY Y1 blocker: 21.1; NPY1 pot ag: inactive; NPY Y2 blocker: 17.5; EP2 antag: inactive; NPY2 pot ag: inactive; EP2 confirm: active

How did CCOC(=O)CNC(=O)c1ccc2c(c1)OCCO2 do in these assays?
EP2 modulator: 69; NPY Y1 blocker: inactive; NPY1 pot ag: inactive; NPY Y2 blocker: inactive; EP2 antag: inactive; NPY2 pot ag: inactive; EP2 confirm: inactive

Results for CCCC(=O)C1=C(O)C(C(=O)OC)C(C)(C)CC1=Nc1cccc2ccccc12 (configuration not stated) ?
EP2 modulator: 77.5; NPY Y1 blocker: inactive; NPY1 pot ag: inactive; NPY Y2 blocker: inactive; EP2 antag: inactive; NPY2 pot ag: inactive; EP2 confirm: active

How did CCOC(=O)CC(=O)CSc1nc(-c2ccc3c(c2)OCO3)cc(C(F)(F)F)c1C#N do in these assays?
EP2 modulator: 68; NPY Y1 blocker: inactive; NPY1 pot ag: inactive; NPY Y2 blocker: inactive; EP2 antag: inactive; NPY2 pot ag: inactive; EP2 confirm: inactive

Results for Cc1csc(NC(=O)CSc2nnc(-c3ccc(Cl)cc3)n2C)n1 ?
EP2 modulator: inactive; EP2 antag: inactive

What do the screens show for `Cc1cccc(Oc2nc(-c3ccccc3)cc(C)c2S(C)(=O)=O)c1C`?
EP2 modulator: 72.0; NPY Y1 blocker: inactive; NPY1 pot ag: inactive; NPY Y2 blocker: inactive; EP2 antag: inactive; NPY2 pot ag: inactive; EP2 confirm: active

Results for O=C1/C(=C/c2cccnc2)SC(=NCc2ccccc2)N1Cc1ccccc1 ?
EP2 modulator: 66.4; NPY Y1 blocker: inactive; NPY1 pot ag: inactive; EP2 antag: inactive; NPY2 pot ag: inactive; EP2 confirm: active

Results for CCOc1ccccc1NC(=O)CSc1nnc2c3c(C)c(C)sc3nc(C(C)C)n12 ?
EP2 modulator: inactive; EP2 antag: inactive

How did Cc1ccc(NC(=S)N(Cc2cc3ccc(C)c(C)c3[nH]c2=O)CC2CCCO2)c(C)c1 (configuration not stated) do in these assays?
EP2 modulator: inactive; EP2 antag: inactive

What do the screens show for `COc1cc(C)c(NC(c2ccccc2)c2ccccc2)cc1OC`?
EP2 modulator: 66.6; NPY Y1 blocker: inactive; NPY1 pot ag: inactive; EP2 antag: inactive; NPY2 pot ag: inactive; EP2 confirm: active

Results for CC(C)[C@@H]1CC[C@@H](C)C[C@H]1OC(=O)c1ccccc1 ?
EP2 modulator: inactive; EP2 antag: inactive

What do the screens show for `Cc1ccc(CN2C(=O)/C(=C\c3ccc(C(=O)NCc4cccnc4)cc3)Oc3ccccc32)cc1`?
EP2 modulator: 85; NPY Y1 blocker: inactive; NPY1 pot ag: inactive; NPY Y2 blocker: inactive; EP2 antag: inactive; NPY2 pot ag: inactive; EP2 confirm: active

What do the screens show for `CCOC(=O)c1c(-c2ccc(OC)c(OC)c2)csc1NC(=O)CC`?
EP2 modulator: inactive; EP2 antag: inactive

What do the screens show for `c1ccc(Cn2nnnc2CN2CCC(c3nc4ccccc4s3)CC2)cc1`?
EP2 modulator: inactive; EP2 antag: inactive

What do the screens show for `CCOC(=O)CSC1=NC(=O)/C(=C/c2ccc(Br)cc2)S1`?
EP2 modulator: inactive; NPY Y1 blocker: inactive; NPY1 pot ag: inactive; EP2 antag: inactive; NPY2 pot ag: inactive

Results for CCc1c(-c2ccccc2)nc(N)c(C#N)c1-c1ccc2c(c1)OCO2 ?
EP2 modulator: inactive; EP2 antag: inactive

What do the screens show for `O=C(O)CSc1cc(-c2ccccc2)nc2ccccc12`?
EP2 modulator: 67; EP2 antag: inactive; EP2 confirm: inactive

How did Cc1ccc(NC(=O)c2ccccc2)cc1 do in these assays?
EP2 modulator: inactive; NPY Y1 blocker: inactive; NPY1 pot ag: inactive; NPY Y2 blocker: inactive; EP2 antag: inactive; NPY2 pot ag: inactive

Results for CCc1nc(NC(=O)c2cc(C3CCCCC3)no2)sc1C ?
EP2 modulator: inactive; EP2 antag: inactive

What do the screens show for `C=CCSc1nc2ccccc2n1S(=O)(=O)c1ccc(Cl)cc1`?
EP2 modulator: 75; NPY Y1 blocker: inactive; NPY1 pot ag: inactive; NPY Y2 blocker: inactive; EP2 antag: inactive; NPY2 pot ag: inactive; EP2 confirm: inactive

How did Cc1cc(NC(=O)C2=C(O)c3ccccc3S(=O)(=O)N2C)no1 do in these assays?
EP2 modulator: 69.2!; NPY Y1 blocker: inactive; NPY1 pot ag: inactive; NPY Y2 blocker: inactive; EP2 antag: inactive; NPY2 pot ag: inactive; EP2 confirm: inactive

What do the screens show for `O=c1n(Cc2ccccc2F)c2ccccc2n1Cc1ccccc1F`?
EP2 modulator: 77; NPY Y1 blocker: inactive; NPY1 pot ag: inactive; NPY Y2 blocker: inactive; EP2 antag: inactive; NPY2 pot ag: inactive; EP2 confirm: active

How did Cc1ccccc1NC1=C(C(=O)c2ccccc2)N(C)S(=O)(=O)c2ccccc21 do in these assays?
EP2 modulator: 78; NPY Y1 blocker: inactive; NPY1 pot ag: inactive; NPY Y2 blocker: inactive; EP2 antag: inactive; NPY2 pot ag: inactive; EP2 confirm: active

How did CC(C)c1cc(C(=O)N2CCCC(C(=O)c3ccc(F)cc3)C2)on1 (configuration not stated) do in these assays?
EP2 modulator: inactive; EP2 antag: inactive

Results for COc1ccc(-c2cc(C(F)(F)F)nc(SCC(=O)N3CCOCC3)n2)cc1 ?
EP2 modulator: inactive; EP2 antag: inactive

How did N#CC1=C(S)N(c2ccccc2)C2(CCCCC2)NC1=O do in these assays?
EP2 modulator: 71; NPY Y1 blocker: inactive; NPY1 pot ag: inactive; NPY Y2 blocker: inactive; EP2 antag: inactive; NPY2 pot ag: inactive; EP2 confirm: inactive
